Screening data deposited in PubChem by several laboratories.
HUVEC inhibit: inhibitors of human endothelial cell proliferation | HUVEC proliferation, CellTiter-Glo luminescence, 72 h; active compounds read low | viability, % at 10 µM (by protocol) | 86,000 tested, 1.1% active | AID 648;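 active = viability at or below 30%; inactive = viability above 30%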;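 note: 100% = median luminescence of DMSO-only cell control wells on each plate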
H69AR inhibit: blocks growth of human H69AR lung tumor cells; 85,000 tested, 6% active; AID 598; H69AR lung tumor viability, ATP luminescence, 72 h; active compounds read low; viability, % at 10 µM;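 active = viability at or below 40%; inactive = viability above 40%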;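 note: multidrug resistant small cell line overexpressing MRP-1 efflux transporter; 100% = mean luminescence of untreated control wells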
Lung fibro prol: blocks proliferation of human lung fibroblasts; LL 47 human lung fibroblast viability, ATP luminescence; active compounds read low; viability, % at 10 µM; 85,000 tested, 1.1% active; AID 719;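 active = viability at or below 50% in the single dose screen; inactive = viability above 50%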;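 note: compound exposure lasted 72 h before the ATP readout; 100% = median luminescence of untreated cell-only wells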
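Signal: luminescent ATP detection, CellTiter-Glo; assay system: LL 47 human lung fibroblasts; input: 1,150 cells/well; incubation: overnight cell rest, 72 h compound treatment at 37 °C; measure: % viability versus median cells-only luminescence; medium: IMEM growth medium with 15% fetal bovine serum; dosing: compound addition at 0.1% DMSO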
Jurkat viability: reduces viability or proliferation of Jurkat cells; Jurkat E6.1 viability, ATP luminescence, 48 h; inhibition, % at 4 µM; 56,000 tested, 1.2% active;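 active = inhibition above the mean inhibition of all tested compounds plus 3 SD, cut at about 28% in these data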
Starred values were filed as active, the others as inactive. A selection: hits, their analogues and other compounds. The true share with any hit is near 6.4%.

For O=C(c1ccccc1-c1ccccc1)N1CCN(c2ccccn2)CC1 the results were HUVEC inhibit 56.0, H69AR inhibit 19.2*, Lung fibro prol 53.3 and Jurkat viability 83.8*.
For Fc1cccc(CN2CCN(c3ncccn3)CC2)c1 the results were HUVEC inhibit 97.2, H69AR inhibit 98.8, Lung fibro prol 106.0 and Jurkat viability 5.5.
For COc1ccc(Cn2c(-c3ccco3)nc3oc4cc(OC)ccc4c(=O)c3c2=O)cc1 the results were HUVEC inhibit 73.1, H69AR inhibit 19.9*, Lung fibro prol 98.1 and Jurkat viability -2.3.
For O=c1oc2ccccc2c2c1nc(C(F)(F)F)n2-c1ccccc1 the results were HUVEC inhibit 96.2, H69AR inhibit 98.9 and Lung fibro prol 100.9.
For COC(=O)c1[nH]c2ccccc2c1NC(=O)CN1CCN(C(=O)c2ccco2)CC1 the results were HUVEC inhibit 95.2, H69AR inhibit 18.3*, Lung fibro prol 95.1 and Jurkat viability 0.3.
Screening CCOC(=O)c1ccccc1NC(=O)c1ccc(F)cc1 returned HUVEC inhibit 112.9, H69AR inhibit 98.4 and Lung fibro prol 109.5.
`C#CCOC(=O)c1ccccc1C(=O)n1nnc2ccccc21` gave HUVEC inhibit 88.8, H69AR inhibit 38.2*, Lung fibro prol 97.5 and Jurkat viability -2.6.
`CC(C)CN(CC(C)C)S(=O)(=O)N1CCC(C(=O)NCCc2ccc(Cl)cc2)CC1` gave HUVEC inhibit 87.0, H69AR inhibit 89.4 and Lung fibro prol 91.5.
Screening COC(=O)c1cc(Br)ccc1OC(=O)c1cccnc1 returned HUVEC inhibit 89.7, H69AR inhibit 95.0, Lung fibro prol 105.7 and Jurkat viability 3.7.
Screening O=C(C1CCN(S(=O)(=O)c2cccc3nsnc23)CC1)N1CC=C(c2ccccc2)CC1 returned HUVEC inhibit 93.8, H69AR inhibit 45.5, Lung fibro prol 95.0 and Jurkat viability -2.2.
O=C(O)C(=O)/C(=C\c1cccc2ccccc12)c1ccc2ccccc2n1 was read as HUVEC inhibit 67.8, H69AR inhibit 18.1* and Lung fibro prol 92.0.
`CCN=c1sc(C(=O)NCCc2ccccc2)cc(=O)n1CC` gave HUVEC inhibit 58.8, H69AR inhibit 9.9*, Lung fibro prol 86.6 and Jurkat viability 18.8.
For CCSc1ccc(NC(=O)c2cccnc2)cc1 the results were HUVEC inhibit 105.0, H69AR inhibit 33.1* and Lung fibro prol 100.4.
Cc1cc(C)n(-c2ccc3cccc(NS(C)(=O)=O)c3n2)n1 was read as HUVEC inhibit 22.6*, H69AR inhibit 20.7*, Lung fibro prol 26.3* and Jurkat viability 2.9.
Screening Cc1ccc(O)c(-c2cc(-c3ccccc3C)[nH]n2)c1 returned HUVEC inhibit 35.1, H69AR inhibit 0.5*, Lung fibro prol 62.5 and Jurkat viability -0.1.
Screening CCOC(=O)/C(C(C)=O)=C1/OC(=O)c2ccccc21 returned HUVEC inhibit 92.2, H69AR inhibit 95.1 and Lung fibro prol 97.4.
Screening CC(C)Oc1cccc(C(=O)O)c1 returned HUVEC inhibit 99.7, H69AR inhibit 105.5, Lung fibro prol 106.5 and Jurkat viability 1.4.
`Cc1ccc(NC(=O)CN(Cc2ccccc2)S(C)(=O)=O)cc1C` gave HUVEC inhibit 99.8, H69AR inhibit 87.5 and Lung fibro prol 104.3.
`COc1ccccc1C(=O)O/N=C1/CCCc2c1ccc(OC)c2[N+](=O)[O-]` gave HUVEC inhibit 99.9, H69AR inhibit 63.4 and Lung fibro prol 102.9.
For Cc1cc2cc(CN(Cc3ccc4c(c3)OCO4)Cc3nnnn3C3CCCC3)c(=O)[nH]c2cc1C the results were HUVEC inhibit 65.6, H69AR inhibit 67.5, Lung fibro prol 96.0 and Jurkat viability -2.2.
For CC1CCC(NC(=O)C2CCC(CNS(=O)(=O)c3cccc4nsnc34)CC2)CC1 (configuration not stated) the results were HUVEC inhibit 43.5, H69AR inhibit 17.2* and Lung fibro prol 67.1.
For COc1cccc(C2=NC(C)(C)NC(c3ccccc3O)C2)c1 (configuration not stated) the results were HUVEC inhibit 62.4, H69AR inhibit 1.1*, Lung fibro prol 87.7 and Jurkat viability 12.6.
`CSc1nc2ccccc2n1CC(=O)Nc1c(C)cccc1C` gave HUVEC inhibit 85.5, H69AR inhibit 74.8 and Lung fibro prol 106.2.
Fc1ccccc1N1CCN(Cc2nc(-c3ccc(Cl)cc3Cl)no2)CC1 was read as HUVEC inhibit 104.4, H69AR inhibit 103.7, Lung fibro prol 97.9 and Jurkat viability 2.4.
CC(C)N(C(=O)c1ccc2nc3c4ccccc4c4ccccc4c3nc2c1)C(C)C was read as HUVEC inhibit 93.8, H69AR inhibit 90.8 and Lung fibro prol 102.8.
COc1ccccc1Nc1nc(N)nc(CN2CCC(Cc3ccccc3)CC2)n1 was read as HUVEC inhibit 71.7, H69AR inhibit 39.7*, Lung fibro prol 91.7 and Jurkat viability -0.8.
Screening CC(C)OCCCN1C(=O)c2ccccc2C1C(=O)NC1CCCCC1 (configuration not stated) returned HUVEC inhibit 100.0, H69AR inhibit 92.8, Lung fibro prol 100.0 and Jurkat viability 1.3.
For CCN(CC)c1ccc2cc(-c3nnc(-c4ccccc4)o3)c(=O)oc2c1 the results were HUVEC inhibit 57.1, H69AR inhibit 21.9* and Lung fibro prol 72.3.
`Cc1ccc(N2C(N)=C(C#N)C(c3ccsc3)C3=C2CC(C)(C)CC3=O)cc1` (configuration not stated) gave HUVEC inhibit 83.6, H69AR inhibit 48.1 and Lung fibro prol 86.6.
CCOc1cc(C(=O)CSc2nnc(CNc3ccc(Cl)cc3)o2)ccc1NC(=O)CC was read as HUVEC inhibit 1.7*, H69AR inhibit 0.2*, Lung fibro prol 64.1 and Jurkat viability 6.1.
COc1cc(C(=O)O/N=C2\CCCc3c2ccc(OC)c3[N+](=O)[O-])cc(OC)c1OC was read as HUVEC inhibit 57.9, H69AR inhibit 16.9* and Lung fibro prol 71.4.
`CCc1[nH]nc2c1C(c1ccc(Br)s1)C(C#N)=C(N)O2` (configuration not stated) gave HUVEC inhibit 69.4, H69AR inhibit 1.7* and Lung fibro prol 24.4*.
CCC(Sc1nc2sc(C(=O)OC)c(C)c2c(=O)n1N)C(=O)NCC1CCCO1 (configuration not stated) was read as HUVEC inhibit 91.5, H69AR inhibit 69.4 and Lung fibro prol 89.7.
For O=C(Cc1sc(-c2ccccc2Cl)nc1-c1ccccc1)Nc1ccc(F)cc1 the results were HUVEC inhibit 78.6, H69AR inhibit 10.8* and Lung fibro prol 44.8*.
Screening O=C(OCCN(C1=NS(=O)(=O)c2ccccc21)c1ccccc1Cl)c1ccc(Cl)cc1 returned HUVEC inhibit 82.5, H69AR inhibit 84.2 and Lung fibro prol 104.2.
`COc1ccc(Cn2c(-c3ccco3)nc3oc4ccccc4c(=O)c3c2=O)cc1` gave HUVEC inhibit 75.0, H69AR inhibit 28.6*, Lung fibro prol 72.5 and Jurkat viability 0.2.
Screening CCOc1nc(SCCOc2ccccc2)nc(N(C)C)n1 returned HUVEC inhibit 110.8, H69AR inhibit 73.3 and Lung fibro prol 97.2.
Screening Nn1c(-c2cccs2)nc2sc3c(c2c1=O)CCCC3 returned HUVEC inhibit 68.8, H69AR inhibit 31.4*, Lung fibro prol 84.0 and Jurkat viability 10.9.
For COc1cccc(-n2c(C)nc3cc(C(=O)O)ccc32)c1 the results were HUVEC inhibit 85.3, H69AR inhibit 94.5 and Lung fibro prol 94.9.
